We go through three compounds from article PMC2191014 (The Journal of Experimental Medicine, 1993).

The test system of data set [1] is NOD mice. Nature of the data set: Mortality and symptoms during chronic treatment, second experiment. Type of data set: in vivo, mouse (NOD). In short, it runs like this: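 Female NOD mice received 500 nmol test peptide in HBSS, i.p. and s.c., from 3 wk of age for 20 wk. Thereafter peptide was co-injected with ketotifen 3 mg/kg […] (13 mice). Controls were ketotifen only (15) and HBSS only (15).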

Data set [2] concerns NOD mice. Nature of the data set: Mortality and hypersensitivity during chronic treatment, first experiment. Type of data set: in vivo, mouse (NOD). The settings on record: after 10-18 wk of treatment; 500 nmol chronic. The method, boiled down:
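Female NOD mice from 3 wk of age got 500 nmol test peptide in HBSS, i.p. and s.c. at multiple sites. Schedule: five times/week for 3 wk, five times/week for a further 3 wk, then twice weekly to 22-23 wk. Groups: 18 test-peptide, 12 nonblocking-peptide and 18 HBSS-only mice.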

For data set [3], the target named is T1, Ad (Mus musculus, UniProt P01921+P04228).
T1 sequence (P01921 28-265): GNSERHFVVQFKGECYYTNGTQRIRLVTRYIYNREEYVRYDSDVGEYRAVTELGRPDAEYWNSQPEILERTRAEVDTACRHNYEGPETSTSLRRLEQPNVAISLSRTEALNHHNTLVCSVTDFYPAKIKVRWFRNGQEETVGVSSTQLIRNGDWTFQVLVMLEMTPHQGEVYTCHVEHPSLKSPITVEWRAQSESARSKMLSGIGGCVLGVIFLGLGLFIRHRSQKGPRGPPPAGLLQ
T1 sequence (P04228 24-256): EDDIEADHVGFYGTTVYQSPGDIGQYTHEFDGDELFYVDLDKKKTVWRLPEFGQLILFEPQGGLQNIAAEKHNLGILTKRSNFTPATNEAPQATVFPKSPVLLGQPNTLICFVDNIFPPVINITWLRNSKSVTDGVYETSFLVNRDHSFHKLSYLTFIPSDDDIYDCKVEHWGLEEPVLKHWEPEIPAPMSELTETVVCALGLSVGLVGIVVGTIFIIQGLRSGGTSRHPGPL
Nature of the data set: Competition for antigen presentation of OVA 323-339 to hybridoma DO11.10. Type of data set: cell-based. The method, boiled down:
(§1)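 LK cells (2.5 × 10^4/well) served as APC. They were preincubated 24 h with antigenic peptide plus competitor peptide in RPMI 1640 with 10% FCS, then irradiated (2,000 rad) and washed. Hybridoma cells (5 × 10^4/well) were added for 24 h. Supernatant was transferred to 10^4 CTLL cells, and IL-2 was read as thymidine uptake over the last 4 h of the 24-h CTLL culture.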

A short description of data set [4]: Peptide-specific antibodies by ELISA in sera of chronically treated mice. As to conditions: for peptide-specific IgG antibodies / peptide-specific IgM antibodies: ELISA, sera of chronically treated mice. Type of data set: in vivo, mouse (NOD). In short, it runs like this: (§2)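 ELISA on sera of individual chronically peptide-treated NOD mice at several time points. Wells were coated with 250 ng peptide in PBS at 4°C overnight and blocked with 2% BSA, 37°C, 30 min. Diluted sera ran 1 h at 37°C, then phosphatase-conjugated anti-mouse Ig, IgG or IgM (1:500) 2 h at 37°C. p-Nitrophenyl phosphate (1 mg/ml) ran 45 min, read at OD 405. Uncoated-well background was subtracted from duplicate means.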
In general terms: In an ELISA, binding on a coated surface is turned into a signal by an enzyme label.

Data set [5] in a line: Peptide-specific antibodies in mice of the Fig. 3 B experiment. Type of data set: in vivo, mouse (NOD). As to conditions: data not shown. In short, it runs like this: as §2
Data set [6] deals with Ag7. Nature of the data set: Screening: binding to Ag7. Type of data set: cell-based, mouse (NOD). As to conditions: screening of peptide panel.
In data set [7] the test system is Ek. Nature of the data set: Competition for antigen presentation of HEL 1-18 to hybridoma 2G7.1. Type of data set: cell-based, mouse. The settings on record: APC LK cells, 2 μM HEL 1-18, competitor up to 100 μM. In short, it runs like this:
as §1

In data set [8] the test system is NOD class II MHC molecule Ag7. Nature of the data set: Competition for antigen presentation of HEL 8-29 to T cell hybridoma 2D12.1. The settings on record: APC NOD splenocytes, 80 nM HEL 8-29, competitor up to 100 μM. The class given is cell-based, mouse (NOD). The method, boiled down:
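NOD splenocytes (2.5 × 10^5/well) served as APC. They were held 24 h with antigenic peptide and competitor in RPMI 1640 + 10% FCS, then irradiated at 2,000 rad and washed before 5 × 10^4 hybridoma cells were added. After 24 h, supernatant went onto 10^4 CTLL cells. IL-2 was measured by thymidine incorporation during the final 4 h of the 24-h CTLL culture.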

In data set [9] the test system is NOD mice, spontaneous autoimmune diabetes. Nature of the data set: Prevention of spontaneous diabetes in female NOD mice, first experiment. Type of data set: in vivo, mouse (NOD). In short, it runs like this: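 Female NOD mice from an SPF in-house colony were dosed from 3 wk of age with 500 nmol peptide in HBSS, i.p. and s.c. at multiple sites. The schedule was five times weekly for 3 wk, five times weekly for 3 wk more, then twice weekly to 22-23 wk. Arms: test peptide (18 mice), nonbinding control peptide (12), HBSS (18). Monitoring began at 10 wk; blood glucose ≥200 mg/dl counted as diabetic.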

The test system of data set [10] is Ed. Nature of the data set: Competition for antigen presentation of HEL 105-120 to hybridoma 1H11.3. The class given is cell-based, mouse. The settings on record: APC LK cells, 500 nM HEL 105-120, competitor up to 100 μM. In short, it runs like this: as §1
Data set [11] deals with Ag7-restricted T cell response. As to conditions: cited from earlier work.

Non-standard residues stand in square brackets, D forms with d. Residues, ends and D or L forms follow the SMILES beside them.

Consider `CC(C)[C@H](NC(=O)[C@@H](NC(=O)[C@H](Cc1ccc(O)cc1)NC(=O)[C@@H](NC(=O)[C@H](N)Cc1ccc(O)cc1)[C@@H](C)O)[C@@H](C)O)C(=O)N[C@@H](Cc1c[nH]cn1)C(=O)N[C@@H](C)C(=O)N[C@@H](C)C(=O)N[C@@H](Cc1c[nH]cn1)C(=O)N[C@@H](C)C(=O)N[C@@H](Cc1ccc(O)cc1)C(=O)N[C@H](C(=O)N[C@@H](Cc1ccc(O)cc1)C(=O)N[C@@H](C(=O)O)[C@H](C)O)[C@@H](C)O` [P1, yTYTVHAAHAYTYt] (H-[dY]TYTVHAAHAYTY[dT]-OH), for which the mortality result in data set [1] (P1 mixed with ketotifen (3 mg/kg) after 20 wk of treatment) was “no mortality occurred”. Moreover, the “symptoms after adding ketotifen” value in data set [1] (P1 mixed with ketotifen (3 mg/kg) after first signs of postinjection fatigue (20 wk of treatment)) is listed as “symptomless”. Also, in [2], the “mortality (died/total)” value is reported as 6/18. Moreover, in data set [3], the IC50 (as a rule, the concentration at which inhibition is half-maximal) was ~20 µM. Further, in [4], the “peptide-specific IgG antibodies” value was “IgG” and the “peptide-specific IgM antibodies” value is reported as “no IgM”. In data set [4] (after 13 wk of treatment), the “fraction of mice antibody negative” value was “Approximately half”. The “animals producing antibodies against the peptide” value in data set [5] was 3 of 13 animals.
In the case of KMKMVHAAHAKMKM [P2], the “mortality (died/total)” value in [2] was 1/12. Moreover, the “effect on antigen presentation by Ad” value in [3] (APC LK cells, 1 μM OVA 323-339, hybridoma DO11.10, competitor up to 100 μM) is “inhibited antigen presentation”. In addition, in [4], the “peptide-specific IgG antibodies” value is given as “no IgG” and the “peptide-specific IgM antibodies” value is listed as “exclusively of IgM isotype”. The “fraction of mice nonresponders” value in [4] (chronic treatment) was “Approximately half”. Also, the “binding to Ag7” value in data set [6] is given as “fails to bind”. The “effect on antigen presentation by Ek” value in data set [7] is “inhibited antigen presentation”. Moreover, the “effect on antigen presentation by Ag7” value in data set [8] is “not that by As7”. Also, the “plateau level of diabetic animals” value in [9] (by 22 wk of age, control groups (P2, 12 mice, or solvent)) was found to be 60%. Besides, in data set [9] (chronic administration from 3 wk of age on, female NOD mice), the “effect on spontaneous diabetes (summary)” value was “no effect on the disease”. In addition, in data set [10], the “effect on antigen presentation by Ed” value was “not that by As7 and Ea”.
“sheep insuline: sheep insulin used as antigen in NOD mice”: the “Ag7-restricted T cell response of NOD mice” value in data set [11] is given as “strong”.
